# Laboratory results taken from ChEMBL document CHEMBL3865789, “Synthesis and biological evaluation of isomeric methoxy substitutions on anti-cancer indolyl-pyridinyl-propenones: Effects on potency and mode of activity” (2016).
# Calls of active or inactive are those of the source. The rule behind the calls is not given here.
# Assays:
# [1] = Growth inhibition of human U251 cells at 10 uM after 48 hrs by sulforhodamine B colorimetric assay relative to control; type: functional; settings: U-251, 48 h, read-out: GI
# In short: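 U251 glioblastoma cells kept in DMEM with 10% FBS at 37°C, 5% CO2. Compounds in DMSO; vehicle-only controls. SRB colorimetric read-out at a 48 h end-point. GI50 relative to untreated control calculated by the NCI-60 protocol; top concentration tested 10 μM. Mean ± S.D. of three separate SRB assays.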
# [2] = Growth inhibition of human U251 cells after 48 hrs by sulforhodamine B colorimetric assay; type: functional; settings: U-251, 48 h
# In short: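 U251 glioblastoma cells kept in DMEM with 10% FBS at 37°C, 5% CO2. Compounds in DMSO; vehicle-only controls. SRB colorimetric read-out at a 48 h end-point. Mean ± S.D. of three separate SRB assays.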
# U-251 [3] = test: Induction of methuosis in human U251 cells assessed as vacuolization at 2.5 uM after 48 hrs by phase contrast microscopic analysis; type: functional, cell-based
# U-251 [4] = test: Induction of methuosis in human U251 cells assessed as rounding of cell body at 2.5 uM after 24 hrs by phase contrast microscopic analysis; type: functional, cell-based
# U-251 [5] = test: Mitotic arrest in human U251 cells assessed as accumulation at G2/M phase at >=500 nM after 24 hrs by propidium iodide staining based flow cytometric analysis; type: functional, cell-based
# In short: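 U251 cells seeded at 3.5 × 10^5 per 60 mm dish and treated the next day for 24 h. Attached and detached cells were harvested by trypsin and fixed in ice-cold 70% ethanol. They were then suspended in PBS with 6.25 mM MgSO4 and 1 mM CaCl2, RNase A-treated at 37 °C for 15 min and stained with propidium iodide. DNA content was read by flow cytometry.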
# U-251 [6] = test: Induction of methuosis in human U251 cells assessed as rounding of cell body at 2.5 uM after 48 hrs by phase contrast microscopic analysis; type: functional, cell-based
# U-251 [7] = test: Induction of methuosis in human U251 cells assessed as formation of membrane blebs on cell surface at 2.5 uM after 48 hrs by phase contrast microscopic analysis; type: functional, cell-based
# U-251 [8] = test: Induction of microtubule disruption in human U251 cells up to 2.5 uM by DAPI staining based immunofluorescence microscopy; type: cell-based
# In short: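 U251 cells seeded on glass coverslips, 350,000 per 60 mm dish. One day later, fresh medium with compound at the stated concentrations was added for 24 h. Cells were fixed and stained with monoclonal anti-α-tubulin, then Alexa Fluor 568 goat anti-mouse IgG. Nuclei counterstained with DAPI.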
# U-251 [9] = test: Induction of methuosis in human U251 cells assessed as cell detachment from dish at 2.5 uM after 24 hrs by phase contrast microscopic analysis; type: functional, cell-based
Structure (SMILES),inhibition of growth at 10 µM [1] [%],GI50 [2] [µM],other results
COc1ccc2c(c1)c(/C=C/C(=O)c1ccncc1)c(C)n2C,< 50,> 10,
COc1cccc2[nH]c(C)c(/C=C/C(=O)c3ccncc3)c12,,8.67,Activity (U-251 [3]): Active
COc1ccc2c(/C=C/C(=O)c3ccncc3)c(C(F)(F)F)[nH]c2c1,< 50,> 10,
COc1cc(OC)c(C(=O)/C=C/c2c(C)[nH]c3ccc(OC)cc23)c(OC)c1,,3.74,
COc1cccc2c(/C=C/C(=O)c3ccncc3)c(C)[nH]c12,,4.42,
COc1cc2[nH]c(C)c(/C=C/C(=O)c3ccncc3)c2cc1OC,< 50,> 10,
COc1ccc2c(/C=C/C(=O)c3ccncc3)c(C)[nH]c2c1,,0.09,Activity (U-251 [4]): Active; Activity (U-251 [5]): Active; Activity (U-251 [6]): Active; Activity (U-251 [3]): Active; Activity (U-251 [7]): Active; Activity (U-251 [8]): Active; Activity (U-251 [9]): Active
COc1ccc2[nH]c(C)c(/C=C/C(=O)c3cc(OC)c(OC)c(OC)c3)c2c1,< 50,> 10,
